An excerpt weighted towards active compounds, which were near 2% of everything screened.
MC4R antag cAMP: MC4R antagonists of cAMP signaling, primary screen, cell-based, TR-FRET, antagonist arm of biased-ligand search; Melanocortin receptor 4 (Homo sapiens), P32245; MC4R-expressing cells, MTII-stimulated cAMP, LANCE TR-FRET; inhibition, % at 6.5 µM; actives 0.48% (n = 360,000);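 active means inhibition above its plate's cutoff, the mean of tested wells on that plate plus 3 SD, cut at about 29% in these data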
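Assay system: human MC4R-expressing U2OS cells; reagent: Melanotan II stimulation of cells; dosing: 6.5 µM single dose; timing: compound 30 min, challenge 1 h, detection 1 h; signal: TR-FRET cAMP assay; replicates: one well per compound, no replicates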
A1 inh: caspase 3/7 activation in MEF A1-2A-BIM cells, primary screen, A1 inhibitor project, cell-based, luminescence, HTS | Caspase-Glo 3/7 luminescence, 3 h; percent of clofoctol response, vehicle zero | caspase activation, % (concentration not given with the values) | actives 0.066% (n = 330,000);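 active means over half of replicate activation scores above 10%, or exactly half above 10 with the replicate mean above 10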
MC4R ag barr: MC4R agonists recruiting beta-arrestin, primary screen, cell-based, luminescence, agonist arm of biased-ligand search; AID 540308, 2011; U2OS MC4R beta-arrestin complementation; percent of melanotan II response, DMSO zero; actives 0.98% (n = 360,000); activation, % at 8.9 µM; Melanocortin receptor 4 (Homo sapiens), P32245;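 active means activation above a per-plate cutoff, the mean activation of sample wells on that plate plus 3 SD, cut at about 8% in these data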
UPR CHOP act: activators of apoptotic CHOP UPR arm, primary screen, cell-based, CHO-CHOP luciferase reporter, luminescence, uHTS; AID 449763, 2010; UPR activation; percent of tunicamycin response over DMSO baseline; actives 0.34% (n = 330,000); activation, % at 10 µM;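 active means at 10 µM dose, activation of 40% or more, normalized to positive control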
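Evaluation: % reporter activation, DMSO baseline versus tunicamycin full activation; System: CHO-CHOP luciferase reporter cell line; Input: 500 cells/well; Incubation: 6 h compound treatment, 37 °C; Measured by: Steady-Glo luciferase luminescence; Dosing: one dose, 10 µM in 0.5% DMSO; Buffer or medium: F12 medium, 10% FBS; Benchmarks: positive tunicamycin 10 µg/mL, negative DMSO alone.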
XBP1 UPR activ: activators of adaptive XBP1 UPR arm, primary screen, cell-based, CHO-XBP1 luciferase reporter, luminescence, uHTS. AID 463104, 2010. activation, % at 20 µM. IRE1-XBP1 UPR activation; percent of tunicamycin response, DMSO as zero. actives 0.33% (n = 330,000);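 active means versus positive control, 20 µM dose yields 30% or more activation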
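Test system: CHO-XBP1 luciferase reporter cells | Buffer or medium: Serum-containing F12 medium, 10% FBS | Schedule: 6 h compound exposure at 37 °C, 5% CO2 | Detection: Steady-Glo luciferase glow luminescence, 10 min after reagent addition | Read-out basis: Activation, % of tunicamycin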
MC4R barr ag: MC4R beta-arrestin agonists, retest, confirmation, cell-based, luminescence, U2OS; shares compounds with MC4R ag barr; U2OS MC4R beta-arrestin recruitment; scaled DMSO 0%, Melanotan II 100%; activation, % at 8.9 µM; actives 31% (n = 2,400); AID 602192, 2012;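 active means mean activation across replicates above the hit cutoff set in the earlier primary screen, cut at about 8% in these data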
MOR DOR agonist: agonists of MOR-DOR heterodimerization, counter-screen for MC4R biased agonist project, cell-based, luminescence | shares compounds with MC4R ag barr | U2OS PathHunter beta-arrestin, beta-gal luminescence; percent of deltorphin B response, DMSO zero | activation, % at 9.2 µM | actives 5.8% (n = 2,400) | AID 602194, 2012;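 active means mean activation across replicates exceeds the hit threshold derived in the earlier primary screen, cut at about 18% in these data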
Target sequence (P35372 whole entry, looked up): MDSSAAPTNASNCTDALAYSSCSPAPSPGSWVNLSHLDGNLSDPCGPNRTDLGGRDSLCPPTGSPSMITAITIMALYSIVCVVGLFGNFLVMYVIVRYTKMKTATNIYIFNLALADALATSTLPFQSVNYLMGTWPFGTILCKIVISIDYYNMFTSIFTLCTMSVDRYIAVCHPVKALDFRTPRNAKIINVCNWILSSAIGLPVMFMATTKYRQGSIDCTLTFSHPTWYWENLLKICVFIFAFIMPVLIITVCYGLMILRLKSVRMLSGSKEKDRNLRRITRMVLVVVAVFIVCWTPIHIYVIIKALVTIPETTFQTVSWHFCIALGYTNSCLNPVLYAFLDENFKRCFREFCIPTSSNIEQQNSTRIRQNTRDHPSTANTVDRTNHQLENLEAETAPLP
Target sequence (P41143 whole entry, looked up): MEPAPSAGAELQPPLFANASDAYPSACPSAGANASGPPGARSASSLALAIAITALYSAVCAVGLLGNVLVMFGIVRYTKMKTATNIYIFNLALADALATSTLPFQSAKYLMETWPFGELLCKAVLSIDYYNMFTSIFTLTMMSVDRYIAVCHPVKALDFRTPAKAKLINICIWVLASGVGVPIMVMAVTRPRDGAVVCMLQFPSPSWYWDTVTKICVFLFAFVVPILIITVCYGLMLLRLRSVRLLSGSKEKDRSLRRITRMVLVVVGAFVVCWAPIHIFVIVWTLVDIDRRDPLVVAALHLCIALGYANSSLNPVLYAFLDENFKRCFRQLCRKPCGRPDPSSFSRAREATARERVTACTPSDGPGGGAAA
Large screens that a line does not name were inactive (follow-up assays come after a bar, where shown).

Cc1cccc(NC(=O)Nc2ccc(C)cc2Br)c1	MC4R ag barr 12 | MC4R barr ag inactive | MOR DOR agonist inactive
Cc1ccc(NC(=O)Cn2nc(-c3ccccc3)nc2-c2ccccc2)c(C)c1	MC4R ag barr 17 | MC4R barr ag inactive | MOR DOR agonist inactive
COc1nc2c(C)cccc2cc1-c1noc(-c2ccco2)n1	MC4R ag barr 14 | MC4R barr ag inactive | MOR DOR agonist inactive
COc1cc2c(cc1NC(=O)Nc1ccc(F)cc1)oc1ccccc12	MC4R ag barr 11 | MC4R barr ag inactive | MOR DOR agonist inactive
Cc1ccc(C)c(N2CCN(S(=O)(=O)c3ccc4[nH]c(=O)ccc4c3)CC2)c1	MC4R ag barr 17 | MC4R barr ag inactive | MOR DOR agonist inactive
CC1C(=O)N(Cc2cn(CCC3OCCCO3)nn2)CCS(=O)(=O)N1Cc1ccc(-c2ccc(Cl)c(Cl)c2)cc1 (centres undefined)	none (no result: A1 inh, UPR CHOP act, XBP1 UPR activ)
CC(=O)c1c(C)nc2ccc(Br)cc2c1-c1ccccc1	none
O=C(/C=C/c1ccccc1)NC(=S)Nc1ccc(N2CCOCC2)c(Cl)c1	none
CC(=O)Nc1cc(-c2ccc(F)cc2)cn2c(-c3ccc(F)cc3)cnc12	MC4R ag barr 25 (no result: A1 inh, UPR CHOP act, XBP1 UPR activ) | MC4R barr ag 15 | MOR DOR agonist inactive
COc1cccc(Nc2nc(C(N)c3ccccc3)cs2)n1 (centres undefined)	none (no result: A1 inh, UPR CHOP act, XBP1 UPR activ)
COc1ccc(-c2nnn(CC(=O)N(Cc3ccc(F)cc3)C(C(=O)NC3CCCC3)c3ccc(F)cc3)n2)cc1 (centres undefined)	MC4R ag barr 9.7 | MC4R barr ag inactive | MOR DOR agonist inactive
Cn1c(=O)c2c(ncn2CC(=O)OCC(=O)c2ccc(Br)cc2)n(C)c1=O	none (no result: A1 inh, UPR CHOP act, XBP1 UPR activ)
C[N+](C)(CCOc1ccccc1)Cc1ccccc1 (tested in a mixture with another compound)	none
Cc1cc(C)c2nc(Nc3nc(-c4ccccc4)cc(=O)[nH]3)nc(C)c2c1	MC4R ag barr 27 | MC4R barr ag 17 | MOR DOR agonist inactive
Cc1ccccc1C(=O)N[C@H](C(=O)Nc1ccc(Cl)c(Cl)c1)C(C)C	MC4R ag barr 17 | MC4R barr ag inactive | MOR DOR agonist inactive
Nc1c(Cl)cc(N=Nc2ccccc2)cc1Cl	none (no result: A1 inh, UPR CHOP act, XBP1 UPR activ)
Cc1cc(-c2ccccc2)nc(Nc2nc3c(C)cccc3c(=O)[nH]2)n1	MC4R ag barr 19 (no result: A1 inh, UPR CHOP act, XBP1 UPR activ) | MC4R barr ag inactive | MOR DOR agonist inactive
O=[N+]([O-])c1cccc(-c2csc(N/N=C/c3cccc(O)c3)n2)c1	MC4R ag barr 11 | MC4R barr ag 9.8 | MOR DOR agonist inactive
Nc1ccn(C2OC(CCl)C(O)C2O)c(=O)n1 (centres undefined)	none (no result: A1 inh, UPR CHOP act, XBP1 UPR activ)
C[C@@H]1CN([C@@H](C)CO)C(=O)c2cc(Br)cnc2O[C@H]1CN(C)Cc1cccc(C(=O)O)c1	none (no result: A1 inh, UPR CHOP act, XBP1 UPR activ)
Cc1ccc(N2C(=O)/C(=C/c3cccnc3)SC2=S)cc1	MC4R ag barr 15 | MC4R barr ag inactive | MOR DOR agonist inactive
O=C1c2ccccc2C(=O)c2c(Nc3ccc(CCO)cc3)ccc(O)c21	MC4R ag barr 19 | MC4R barr ag inactive | MOR DOR agonist inactive
O=C(Nc1cnn(Cc2ccc(Cl)cc2Cl)c1)c1cc(-c2cccs2)on1	MC4R ag barr 20.7 | MC4R barr ag inactive | MOR DOR agonist inactive
COc1ccc(NC(=O)c2c(-c3ccccc3)noc2C)c(OC)c1	none
CN1CCN(C(=O)C[C@H]2C[C@H]3c4cc(NC(=O)NC5CCCCC5)ccc4O[C@H]3[C@@H](CO)O2)CC1	none (no result: A1 inh, UPR CHOP act, XBP1 UPR activ)
Cc1ccc(CNC(=O)c2ccc3c(=O)c(O)c(-c4ccc(C)cc4)[nH]c3c2)cc1	MC4R ag barr 13 | MC4R barr ag inactive | MOR DOR agonist inactive
COc1ccc(/C(C)=N/Nc2ncc(Cl)cc2Cl)c(O)c1	MC4R ag barr 13 | MC4R barr ag inactive | MOR DOR agonist inactive
Cc1ccccc1-c1nc(-c2ccc(NC(=O)c3ccc4c(c3)OCO4)cc2)no1	MC4R ag barr 23 | MC4R barr ag 17 | MOR DOR agonist inactive
COc1ccc(C(=O)COC(=O)c2cc(=O)[nH]c3ccccc23)c(OC)c1	MC4R ag barr 12 | MC4R barr ag inactive | MOR DOR agonist inactive
O=C(Nc1cccc(C(=O)N2CCCC2)c1)C1CCCCC1	none (no result: A1 inh, UPR CHOP act, XBP1 UPR activ)
Nc1ccc(-n2c(N)c(C(=O)NCc3ccc4c(c3)OCO4)c3nc4ccccc4nc32)cc1	MC4R ag barr 13 | MC4R barr ag inactive | MOR DOR agonist inactive
Cc1ccc(OC(=O)c2cccc([N+](=O)[O-])c2)c(-n2nc3ccccc3n2)c1	MC4R ag barr 14 | MC4R barr ag inactive | MOR DOR agonist inactive
CN(C(=O)CN1CCN(c2cc(-c3cccc4oc5ccccc5c34)ncn2)CC1)c1ccccc1	none (no result: A1 inh, UPR CHOP act, XBP1 UPR activ)
Cc1ccc(/C=C/C(=O)Nc2sc3c(c2C#N)CCCC3)o1	MC4R ag barr 28 | MC4R barr ag inactive | MOR DOR agonist inactive
Cc1cc(NC(=O)c2cccs2)n(-c2nc3ccccc3[nH]2)n1	MC4R ag barr 12 | MC4R barr ag inactive | MOR DOR agonist inactive
C=C(C)c1ccc(C(C)(C)NC(=O)N(Cc2ccccc2)Cc2ccco2)cc1	MC4R ag barr 17 | MC4R barr ag inactive | MOR DOR agonist inactive
Cc1[nH]nc2nc(SCC(=O)NC3CCCCC3)n(-c3ccc(Br)cc3)c(=N)c12	MC4R ag barr 17 | MC4R barr ag inactive | MOR DOR agonist 23
CC(=O)c1ccc(OCc2cc(C(=O)NCC3CCCCO3)no2)cc1 (centres undefined)	none
Cc1ccc(NC(=O)c2sc(N)nc2-c2ccc([N+](=O)[O-])cc2)cc1C	MC4R ag barr 11.4 | MC4R barr ag inactive | MOR DOR agonist inactive
Cc1cc(NC(=O)CSc2nc3c(c(=O)n(C)c(=O)n3C)n2C(C)C)no1	MC4R ag barr 16 | MC4R barr ag inactive | MOR DOR agonist inactive
COC(=O)c1ccc(COc2ccccc2/C=C(\C#N)C(=O)Nc2ccccc2C)cc1	none
Cc1ccc(NC(=S)N/N=C/c2ccc(Cl)c([N+](=O)[O-])c2)cc1	MC4R ag barr 21 | MC4R barr ag inactive | MOR DOR agonist inactive

Bioassay records as filed in PubChem.
